# Experimental data reported in ChEMBL document CHEMBL3580579, “Anti-inflammatory Hydrolyzable Tannins from Myricaria bracteata” (J Nat Prod, 2015).
# The source made the active and inactive calls. The rule behind the calls is not given here.
# Tests used:
# [1] = Antioxidant activity assessed as DPPH radical-scavenging activity incubated for 30 mins by spectrophotometry; type: physicochemical
# Procedure, shortened: (§1)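 Radical scavenging of each tannin measured against DPPH and hydroxy radicals by literature methods, with BHT and Trolox as reference antioxidants.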
# [2] = Antioxidant activity assessed as hydroxy radical-scavenging activity; type: physicochemical; procedure, shortened: as §1
# [3] = tested on: J774; assay: Increase in cell viability of mouse J774 cells at 0.01 to 10 uM by MTT assay; type: functional, cell-based
# [4] = tested on: J774; assay: Inhibition of TNFalpha production in LPS-induced mouse J774 cells at 0.01 to 10 uM; type: functional, cell-based
# [5] = tested on: Mus musculus; assay: Anti-inflammatory activity in DBA/1 mouse model of collagen induced arthritis assessed as inhibition of disease progression and development at 20 mg/kg, sc measured on day 57; type: functional; settings: DBA/1, sc, 1368 h
# [6] = tested on: J774; assay: Inhibition of IL6 production in LPS-induced mouse J774 cells at 0.01 to 10 uM; type: functional, cell-based
# [7] = tested on: Mus musculus; assay: Anti-inflammatory activity in mouse model of croton oil-induced ear edema assessed as inhibition of ear swelling at 50 mg/kg, sc; type: functional
# [8] = tested on: Mus musculus; assay: Anti-inflammatory activity in mouse model of croton oil-induced ear edema assessed as inhibition of ear swelling at 200 mg/kg, sc; type: functional
# [9] = tested on: Mus musculus; assay: Anti-inflammatory activity in mouse model of croton oil-induced ear edema assessed as inhibition of ear swelling at 100 mg/kg, sc; type: functional
# [10] = tested on: Liver microsome; assay: Antioxidant activity assessed as inhibition of Fe2+-cysteine-induced lipid peroxidation in rat liver microsomes incubated for 30 mins by thiobarbituric acid based assay; type: functional; settings: 0.5 h
# [11] = tested on: J774; assay: Inhibition of nitric oxide production in LPS-induced mouse J774 cells at 0.01 to 10 uM incubated for 24 hrs by Griess reaction based assay; type: functional, cell-based
# [12] = tested on: Mus musculus; assay: Anti-inflammatory activity in mouse model of carrageenan-induced paw edema assessed as inhibition of paw edema at 50 mg/kg, sc; type: functional
IC50 [1],IC50 [2],SMILES,Activity [3],other results
3.06 µM,47.6 µM,O=C(O[C@@H]1O[C@@H]2COC(=O)c3cc(O)c(O)c(O)c3-c3c(cc(O)c(O)c3O)C(=O)O[C@H]2[C@H](OC(=O)c2cc(O)c(O)c(O)c2)[C@H]1OC(=O)c1cc(O)c(O)c(O)c1Oc1cc2c(c(O)c1O)Oc1cc(cc(O)c1O)C(=O)O[C@@H]1O[C@@H]3COC(=O)c4cc(O)c(O)c(O)c4-c4c(cc(O)c(O)c4O)C(=O)O[C@H]3[C@H](OC(=O)c3cc(O)c(O)c(O)c3)[C@H]1OC2=O)c1cc(O)c(O)c(Oc2c(C(=O)O[C@H]3[C@H](OC(=O)c4cc(O)c(O)c(O)c4)O[C@H](CO)[C@@H](O)[C@@H]3OC(=O)c3cc(O)c(O)c(O)c3)cc(O)c(O)c2O)c1,Active,
3.57 µM,41.5 µM,O=C1O[C@@H]2O[C@@H]3COC(=O)c4cc(O)c(O)c(O)c4-c4c(cc(O)c(O)c4O)C(=O)O[C@H]3[C@H](OC(=O)c3cc(O)c(O)c(O)c3)[C@H]2OC(=O)c2cc(Oc3c(C(=O)O[C@@H]4[C@@H](OC(=O)c5cc(O)c(O)c(O)c5)[C@@H]5OC(=O)c6cc(O)c(O)c(O)c6-c6c(cc(O)c(O)c6O)C(=O)OC[C@H]5O[C@H]4O)cc(O)c(O)c3O)c(O)c(O)c2Oc2cc1cc(O)c2O [TAMARIXININ A],Active,inhibition [4]: inactive; inhibition in vivo at 20 mg/kg [5]: 46%; inhibition [6]: inactive; inhibition in vivo at 50 mg/kg [7]: 34.4%; inhibition in vivo at 200 mg/kg [8]: 69.8%; inhibition in vivo at 100 mg/kg [9]: 39%; IC50 [10]: 18.4 µM; inhibition [11]: inactive; inhibition in vivo at 50 mg/kg [12]: 25%
4.23 µM,55.1 µM,O=C(O[C@@H]1O[C@@H]2COC(=O)c3cc(O)c(O)c(O)c3-c3c(cc(O)c(O)c3O)C(=O)O[C@H]2[C@H](OC(=O)c2cc(O)c(O)c(O)c2)[C@H]1OC(=O)c1cc(O)c(O)c(O)c1Oc1cc(C(=O)O[C@@H]2O[C@@H]3COC(=O)c4cc(O)c(O)c(O)c4-c4c(cc(O)c(O)c4O)C(=O)O[C@H]3[C@H](OC(=O)c3cc(O)c(O)c(O)c3)[C@H]2OC(=O)c2cc(O)c(O)c(O)c2Oc2cc3c(c(O)c2O)Oc2cc(cc(O)c2O)C(=O)O[C@@H]2O[C@@H]4COC(=O)c5cc(O)c(O)c(O)c5-c5c(cc(O)c(O)c5O)C(=O)O[C@H]4[C@H](OC(=O)c4cc(O)c(O)c(O)c4)[C@H]2OC3=O)cc(O)c1O)c1cc(O)c(O)c(O)c1,Active,
4.43 µM,42.9 µM,O=C1O[C@@H]2O[C@@H]3COC(=O)c4cc(O)c(O)c(O)c4-c4c(cc(O)c(O)c4O)C(=O)O[C@H]3[C@H](OC(=O)c3cc(O)c(O)c(O)c3)[C@H]2OC(=O)c2cc(O)c(O)c(O)c2Oc2cc(cc(O)c2O)C(=O)O[C@@H]2O[C@@H]3COC(=O)c4cc(O)c(O)c(O)c4-c4c(cc(O)c(O)c4O)C(=O)O[C@H]3[C@H](OC(=O)c3cc(O)c(O)c(O)c3)[C@H]2OC(=O)c2cc(O)c(O)c(O)c2Oc2cc1cc(O)c2O,Active,
2.4 µM,15.8 µM,O=C1O[C@@H]2O[C@H](CO)[C@@H](O)[C@H](OC(=O)c3cc(O)c(O)c(O)c3)[C@H]2OC(=O)c2cc(Oc3c(C(=O)O[C@H]4C(O)O[C@@H]5COC(=O)c6cc(O)c(O)c(O)c6-c6c(cc(O)c(O)c6O)C(=O)O[C@H]5[C@@H]4OC(=O)c4cc(O)c(O)c(O)c4)cc(O)c(O)c3O)c(O)c(O)c2Oc2cc1cc(O)c2O (stereo partly drawn),,
4.61 µM,38.5 µM,O=C(O[C@@H]1O[C@@H]2COC(=O)c3cc(O)c(O)c(O)c3-c3c(cc(O)c(O)c3O)C(=O)O[C@H]2[C@H](OC(=O)c2cc(O)c(O)c(O)c2)[C@H]1OC(=O)c1cc(O)c(O)c(O)c1-c1c(C(=O)O[C@@H]2O[C@@H]3COC(=O)c4cc(O)c(O)c(O)c4-c4c(cc(O)c(O)c4O)C(=O)O[C@H]3[C@H](OC(=O)c3cc(O)c(O)c(O)c3)[C@H]2OC(=O)c2cc(O)c(O)c(O)c2)cc(O)c(O)c1O)c1cc(O)c(O)c(O)c1 [HIRTELLIN A],Active,IC50 [10]: 15.6 µM
> 100 µM,> 100 µM,COc1cc(C(=O)O[C@@H]2[C@@H](OC(=O)c3cc(OC)c(OC)c(OC)c3Oc3cc4c(c(OC)c3OC)Oc3cc(cc(OC)c3OC)C(=O)O[C@@H]3O[C@@H]5COC(=O)c6cc(OC)c(OC)c(OC)c6-c6c(cc(OC)c(OC)c6OC)C(=O)O[C@H]5[C@H](OC(=O)c5cc(OC)c(OC)c(OC)c5)[C@H]3OC4=O)[C@H](OC)O[C@@H]3COC(=O)c4cc(OC)c(OC)c(OC)c4-c4c(cc(OC)c(OC)c4OC)C(=O)O[C@@H]23)cc(OC)c1OC,,inhibition in vivo at 200 mg/kg [8]: -0.7%
3.16 µM,38 µM,O=C1O[C@@H]2O[C@@H]3COC(=O)c4cc(O)c(O)c(O)c4-c4c(cc(O)c(O)c4O)C(=O)O[C@H]3[C@H](OC(=O)c3cc(O)c(O)c(O)c3)[C@H]2OC(=O)c2cc(Oc3c(C(=O)O)cc(O)c(O)c3O)c(O)c(O)c2Oc2cc1cc(O)c2O [NILOTININ M4],,
4.67 µM,32.5 µM,O=C(O[C@@H]1O[C@@H]2COC(=O)c3cc(O)c(O)c(O)c3-c3c(cc(O)c(O)c3O)C(=O)O[C@H]2[C@H](OC(=O)c2cc(O)c(O)c(O)c2)[C@H]1OC(=O)c1cc(O)c(O)c(O)c1Oc1cc2c(c(O)c1O)Oc1cc(cc(O)c1O)C(=O)O[C@@H]1O[C@H](CO)[C@@H](O)[C@H](OC(=O)c3cc(O)c(O)c(O)c3)[C@H]1OC2=O)c1cc(O)c(O)c(O)c1 [NILOTININ D8],Active,
> 100 µM,> 100 µM,COc1cc(C(=O)O[C@@H]2[C@H]3OC(=O)c4cc(Oc5c(C(=O)O[C@H]6[C@@H](OC)O[C@@H]7COC(=O)c8cc(OC)c(OC)c(OC)c8-c8c(cc(OC)c(OC)c8OC)C(=O)O[C@H]7[C@@H]6OC(=O)c6cc(OC)c(OC)c(OC)c6)cc(OC)c(OC)c5OC)c(OC)c(OC)c4Oc4cc(cc(OC)c4OC)C(=O)O[C@@H]3O[C@@H]3COC(=O)c4cc(OC)c(OC)c(OC)c4-c4c(cc(OC)c(OC)c4OC)C(=O)O[C@@H]23)cc(OC)c1OC,,inhibition in vivo at 200 mg/kg [8]: 2.1%
4.73 µM,36.8 µM,O=C1O[C@@H]2O[C@@H]3COC(=O)c4cc(O)c(O)c(O)c4-c4c(cc(O)c(O)c4O)C(=O)O[C@H]3[C@H](OC(=O)c3cc(O)c(O)c(O)c3)[C@H]2OC(=O)c2cc(Oc3c(C(=O)O[C@H]4C(O)O[C@H](CO)[C@@H](O)[C@@H]4OC(=O)c4cc(O)c(O)c(O)c4)cc(O)c(O)c3O)c(O)c(O)c2Oc2cc1cc(O)c2O (stereo partly drawn),,
4.44 µM,16.3 µM,O=C1O[C@@H]2O[C@@H]3COC(=O)c4cc(O)c(O)c(O)c4-c4c(cc(O)c(O)c4O)C(=O)O[C@H]3[C@H](OC(=O)c3cc(O)c(O)c(O)c3)[C@H]2OC(=O)c2cc(Oc3c(C(=O)O[C@H]4[C@H](OC(=O)c5cc(O)c(O)c(O)c5)O[C@H](CO)[C@@H](O)[C@@H]4OC(=O)c4cc(O)c(O)c(O)c4)cc(O)c(O)c3O)c(O)c(O)c2Oc2cc1cc(O)c2O,Active,
7.08 µM,22.6 µM,Cc1cc(C(C)(C)C)c(O)c(C(C)(C)C)c1 [BUTYLATED HYDROXYTOLUENE],,
8 µM,76.7 µM,Cc1c(C)c2c(c(C)c1O)CCC(C)(C(=O)O)O2 (stereo not drawn) [TROLOX],,
4.1 µM,39.7 µM,O=C(O[C@@H]1O[C@@H]2COC(=O)c3cc(O)c(O)c(O)c3-c3c(cc(O)c(O)c3O)C(=O)O[C@H]2[C@H](OC(=O)c2cc(O)c(O)c(O)c2)[C@H]1OC(=O)c1cc(O)c(O)c(O)c1Oc1cc2c(c(O)c1O)Oc1cc(cc(O)c1O)C(=O)O[C@@H]1O[C@@H]3COC(=O)c4cc(O)c(O)c(O)c4-c4c(cc(O)c(O)c4O)C(=O)O[C@H]3[C@H](OC(=O)c3cc(O)c(O)c(O)c3)[C@H]1OC2=O)c1cc(O)c(O)c(O)c1 [HIRTELLIN B],Active,IC50 [10]: 48.8 µM

SMILES,IC50 [1],IC50 [2],Activity [3],other results
O=C(O)c1cc(O)c(O)c(O)c1 [GALLIC ACID],7.23 µM,15.7 µM,,
